Reference: PubChem BioAssay AID588484 (The Scripps Research Institute Molecular Screening Center, 2011)
Active and inactive are the calls of the source.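 The calls were made as follows: active = IC50 of 1 µM or lower against any of the four tested PAD enzyme isoforms; inactive = the rest, IC50 above 1 µM everywhere.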

What was measured:
Test in all cases: inhibition of PAD isozymes 1-4 – biochemical, colorimetric, BAEE substrate, recombinant PAD1-4, selectivity assay for PAD4 inhibitor project, late-stage follow-up (AID 588484)
[1] = biological target: Protein-arginine deiminase type-1 (Homo sapiens) (UniProt Q9ULC6); conditions: recombinant PAD1-4, BAEE citrullination, colorimetric absorbance; PAD1
Chain of Protein-arginine deiminase type-1 (Homo sapiens) (Q9ULC6 whole entry, looked up): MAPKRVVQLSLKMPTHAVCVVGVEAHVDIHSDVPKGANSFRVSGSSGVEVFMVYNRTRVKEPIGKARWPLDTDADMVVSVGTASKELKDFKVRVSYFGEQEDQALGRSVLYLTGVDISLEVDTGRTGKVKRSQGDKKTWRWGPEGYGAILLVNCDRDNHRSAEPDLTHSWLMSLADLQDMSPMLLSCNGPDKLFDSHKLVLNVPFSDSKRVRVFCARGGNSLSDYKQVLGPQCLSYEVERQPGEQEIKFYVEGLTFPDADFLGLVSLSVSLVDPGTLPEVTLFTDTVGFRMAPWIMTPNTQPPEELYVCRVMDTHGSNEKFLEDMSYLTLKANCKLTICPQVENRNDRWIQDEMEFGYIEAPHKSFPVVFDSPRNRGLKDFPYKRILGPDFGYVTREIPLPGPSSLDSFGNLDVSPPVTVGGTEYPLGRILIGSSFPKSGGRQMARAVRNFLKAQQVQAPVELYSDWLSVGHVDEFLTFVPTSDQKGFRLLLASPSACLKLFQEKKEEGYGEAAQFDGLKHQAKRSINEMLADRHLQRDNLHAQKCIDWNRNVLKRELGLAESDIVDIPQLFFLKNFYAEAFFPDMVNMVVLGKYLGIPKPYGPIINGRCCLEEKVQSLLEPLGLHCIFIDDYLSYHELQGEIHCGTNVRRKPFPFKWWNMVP
In short: (§1)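 Reagent – 10 mM BAEE substrate · Material – recombinant PAD2, PAD3 or PAD4 enzyme, each assayed separately · Schedule – 15 min pre-incubation (37 °C), 15 min reaction · Technique – colorimetric citrulline measurement by absorbance at 540 nm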

[2] = biological target: Protein-arginine deiminase type-2 (Homo sapiens) (UniProt Q9Y2J8); conditions: recombinant PAD1-4, BAEE citrullination, colorimetric absorbance; PAD2
Chain of Protein-arginine deiminase type-2 (Homo sapiens) (Q9Y2J8 whole entry, looked up): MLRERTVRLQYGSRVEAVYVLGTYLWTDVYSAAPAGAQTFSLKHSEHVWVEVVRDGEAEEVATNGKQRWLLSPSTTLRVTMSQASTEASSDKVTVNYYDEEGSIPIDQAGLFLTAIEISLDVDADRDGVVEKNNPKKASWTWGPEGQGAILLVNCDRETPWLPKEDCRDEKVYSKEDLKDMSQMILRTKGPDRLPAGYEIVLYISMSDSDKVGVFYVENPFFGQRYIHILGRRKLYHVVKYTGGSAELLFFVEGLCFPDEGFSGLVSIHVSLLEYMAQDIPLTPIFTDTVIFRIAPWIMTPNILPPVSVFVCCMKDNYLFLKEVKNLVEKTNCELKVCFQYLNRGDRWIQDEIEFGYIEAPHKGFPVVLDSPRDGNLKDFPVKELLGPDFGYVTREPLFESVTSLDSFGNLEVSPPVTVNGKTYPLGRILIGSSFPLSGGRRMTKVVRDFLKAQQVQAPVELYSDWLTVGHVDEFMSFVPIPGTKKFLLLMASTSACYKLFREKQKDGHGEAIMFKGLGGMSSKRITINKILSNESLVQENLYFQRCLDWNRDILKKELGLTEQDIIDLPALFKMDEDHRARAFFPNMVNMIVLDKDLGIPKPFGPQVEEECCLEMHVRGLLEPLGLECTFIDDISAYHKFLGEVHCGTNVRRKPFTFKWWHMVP
In short: as §1

[3] = biological target: Protein-arginine deiminase type-3 (Homo sapiens) (UniProt Q9ULW8); conditions: recombinant PAD1-4, BAEE citrullination, colorimetric absorbance; PAD3
Chain of Protein-arginine deiminase type-3 (Homo sapiens) (Q9ULW8 whole entry, looked up): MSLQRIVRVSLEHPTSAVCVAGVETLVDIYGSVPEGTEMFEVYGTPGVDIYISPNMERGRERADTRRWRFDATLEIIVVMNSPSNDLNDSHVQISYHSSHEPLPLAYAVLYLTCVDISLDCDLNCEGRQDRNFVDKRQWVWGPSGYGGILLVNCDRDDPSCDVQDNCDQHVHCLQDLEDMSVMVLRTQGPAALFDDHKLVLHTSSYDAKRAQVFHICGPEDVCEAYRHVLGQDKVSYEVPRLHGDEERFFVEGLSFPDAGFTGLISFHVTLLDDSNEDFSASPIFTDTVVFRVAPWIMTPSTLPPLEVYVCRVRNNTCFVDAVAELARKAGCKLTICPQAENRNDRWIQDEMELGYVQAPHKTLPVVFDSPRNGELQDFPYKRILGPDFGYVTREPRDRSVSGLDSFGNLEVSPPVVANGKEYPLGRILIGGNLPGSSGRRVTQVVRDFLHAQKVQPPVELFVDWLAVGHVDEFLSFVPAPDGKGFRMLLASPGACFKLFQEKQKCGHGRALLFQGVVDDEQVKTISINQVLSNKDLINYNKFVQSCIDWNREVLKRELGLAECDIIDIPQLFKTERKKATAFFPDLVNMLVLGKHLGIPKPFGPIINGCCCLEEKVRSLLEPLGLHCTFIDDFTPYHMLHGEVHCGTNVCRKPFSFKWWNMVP
In short: as §1

[4] = biological target: Protein-arginine deiminase type-4 (Homo sapiens) (UniProt Q9UM07); conditions: recombinant PAD1-4, BAEE citrullination, colorimetric absorbance; PAD4
Chain of Protein-arginine deiminase type-4 (Homo sapiens) (Q9UM07 whole entry, looked up): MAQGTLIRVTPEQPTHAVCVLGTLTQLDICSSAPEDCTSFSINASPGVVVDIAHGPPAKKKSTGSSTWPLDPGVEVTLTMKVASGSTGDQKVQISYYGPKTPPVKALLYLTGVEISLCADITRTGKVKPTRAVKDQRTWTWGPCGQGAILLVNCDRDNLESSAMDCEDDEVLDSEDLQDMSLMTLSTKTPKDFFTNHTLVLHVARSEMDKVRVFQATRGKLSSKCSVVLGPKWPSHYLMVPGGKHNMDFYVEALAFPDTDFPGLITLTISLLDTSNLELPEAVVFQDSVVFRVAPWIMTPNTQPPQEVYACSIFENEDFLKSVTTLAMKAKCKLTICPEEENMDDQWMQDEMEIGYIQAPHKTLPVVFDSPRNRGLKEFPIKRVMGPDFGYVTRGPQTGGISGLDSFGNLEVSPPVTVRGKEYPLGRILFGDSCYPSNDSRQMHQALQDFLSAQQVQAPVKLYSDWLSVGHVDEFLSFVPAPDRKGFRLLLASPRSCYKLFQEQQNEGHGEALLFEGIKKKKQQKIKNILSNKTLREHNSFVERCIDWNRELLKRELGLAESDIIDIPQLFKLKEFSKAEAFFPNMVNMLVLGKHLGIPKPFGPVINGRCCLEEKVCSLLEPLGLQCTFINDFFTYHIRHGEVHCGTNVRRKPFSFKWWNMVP
In short: as §1

Measured: IC50

COC1=C(Br)C(=O)c2ncccc2C1=O
inactive: [1] | [2] | [3] | [4]
